NR2E3 ag-1 = inhibitors of NR2E3-RetCOR corepressor binding, primary screen, NR2E3 agonist project, biochemical, TR-FRET, GST-NR2E3, biotin-RetCOR. Photoreceptor-specific nuclear receptor (Homo sapiens), Q9Y5X4. 1536-well. inhibition of corepressor binding, % at 4.78 µM. 320,000 tested, 0.12% active. AID 2300, 2010;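 active = percent inhibition above the cutoff of mean plus 3 SD of all tested compounds, set per screening campaign, cut at about 20% in these data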
Target sequence (Q9Y5X4 whole entry, looked up): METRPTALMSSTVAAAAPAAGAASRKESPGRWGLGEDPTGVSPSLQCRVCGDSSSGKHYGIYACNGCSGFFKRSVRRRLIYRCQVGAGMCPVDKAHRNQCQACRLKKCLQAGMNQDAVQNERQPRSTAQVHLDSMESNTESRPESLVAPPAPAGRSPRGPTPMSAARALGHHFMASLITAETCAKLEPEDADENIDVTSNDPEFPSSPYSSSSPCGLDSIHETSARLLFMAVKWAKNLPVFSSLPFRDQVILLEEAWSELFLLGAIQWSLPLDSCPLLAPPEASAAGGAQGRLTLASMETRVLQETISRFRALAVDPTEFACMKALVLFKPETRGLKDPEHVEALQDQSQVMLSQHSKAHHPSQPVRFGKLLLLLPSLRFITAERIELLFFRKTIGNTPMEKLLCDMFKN
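System: GST-tagged NR2E3 plus biotinylated RetCOR corepressor; Amount: 1.35 nM GST-tagged NR2E3 final; Dosing: single nominal compound dose of 4.8 µM; Schedule: 5 h incubation at 4 °C; Technique: TR-FRET with europium anti-GST and streptavidin-D2, 340 nm excitation; Controls: biotin wells as high control, 0.6% DMSO wells as low control.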
DAX1 inh-1 = DAX1 (NR0B1) inhibitors, primary screen, cell-based, HEK293, Gal4-DAX1, luciferase luminescence; Nuclear receptor subfamily 0 group B member 1 (Homo sapiens), P51843; HEK293 Gal4-DAX1 luciferase reporter; inhibition, % at 6.75 µM; 340,000 tested, 0.99% active; AID 504766, 2011;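 active = inhibition above the mean over all tested compounds plus 3 SD, cut at about 4.2% in these data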;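 note: inhibition shows as a rise in luminescence from relieved DAX1 repression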
GASC-1 inh = inhibitors of GASC-1 histone demethylase, primary screen, biochemical, fluorescence, DELFIA europium | Lysine-specific demethylase 4C (Homo sapiens), Q9H3R0 | GST-JMJD2C(1-420) H3K9me3 demethylation | inhibition, % at 2.35 µM | 330,000 tested, 0.069% active | AID 2099, 2009;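 active = more than half of a compound's replicate wells show inhibition beyond 50%, single wells judged on their own value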;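 note: signal counts dimethyl H3K9 product captured on neutravidin plate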
DAX1 inh-2 = DAX1 (NR0B1) inhibitors on StAR promoter, primary screen, cell-based, luminescence, SF-1 (NR5A1), full-length DAX-1; HEK293T StAR-luciferase reporter, SF-1/DAX-1 repression relief; inhibition, % at 6.8 µM; 370,000 tested, 1.1% active;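 active = inhibition above the mean over all tested compounds plus 3 SD, cut at about 3.6% in these data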;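 note: higher inhibition means more luminescence from relief of DAX-1 repression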
NR2E3 ag-2 = NR2E3 agonists in two-hybrid cells, primary screen, cell-based, luminescence, CHO-S, Gal4-NCOR/VP16-NR2E3; 360,000 tested, 0.35% active; AID 602229, 2012; inhibition of corepressor binding, % at 3.98 µM; luciferase;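 active = inhibition above the mean of all tested compounds plus 3 SD, cut at about 70% in these data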;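 note: higher means lower luciferase signal from less NR2E3 corepressor binding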
SMARCA2 act = SMARCA2 (BRM) function activators, primary screen, cell-based, luminescence, high throughput; MG213 cells, MMTV-luciferase reporter, dexamethasone, overnight; 370,000 tested, 1% active; activation, % at 9.1 µM; in the data active = activation above about 7.8%
Large screens that a line does not name were inactive. A selection: hits, their analogues and other compounds. The true share with any hit is near 3.2%.

C=CCOC(=O)N[C@H](c1ccccc1)[C@H](C)/C=C/CC(=O)OC	none (no result: NR2E3 ag-1, DAX1 inh-1, GASC-1 inh, NR2E3 ag-2)
COC(=O)CN1CCN(C(=O)c2csc(N3CCOCC3)n2)CC1	none (no result: NR2E3 ag-1, DAX1 inh-1, GASC-1 inh, NR2E3 ag-2)
CC(C)(C)NC(=O)C(c1ccccc1F)n1c(=O)c(-c2ccco2)nc2ccccc21 (stereo not drawn)	DAX1 inh-2 4.3 (no result: NR2E3 ag-1, DAX1 inh-1, GASC-1 inh, NR2E3 ag-2)
Clc1ccccc1CNCC1CCCO1 (stereo not drawn)	DAX1 inh-1 5.9
O=c1[nH]c(CSc2ccccn2)nc2ccccc12	DAX1 inh-2 3.6
CCc1ccc(-c2cc(C(=O)N/N=C/c3ccccn3)[nH]n2)cc1	DAX1 inh-1 4.5
CCCOC(=S)N/C(=N\S(=O)(=O)c1ccccc1)c1ccccc1	SMARCA2 act 7.9
O=C(Nc1ccc(Cl)c(Cl)c1)C1CCN(c2ncccn2)CC1	none (no result: NR2E3 ag-1, DAX1 inh-1, GASC-1 inh, NR2E3 ag-2)
Cc1cc(C)nc(SCC(=O)Nc2ccc(S(=O)(=O)Nc3ncccn3)cc2)n1	none
Cc1nc2ccc(NC(=O)c3cc(F)cc(F)c3)cc2c(=O)[nH]1	none (no result: NR2E3 ag-1, DAX1 inh-1, GASC-1 inh, NR2E3 ag-2)
Brc1cccc(-c2nc3ccc(Br)cn3c2Cc2ccsc2)c1	none (no result: NR2E3 ag-1, DAX1 inh-1, GASC-1 inh)
COc1ccc(-n2c(COc3ccc(Cl)cc3)nnc2SCc2nc3ccccc3[nH]2)cc1	none (no result: NR2E3 ag-1, DAX1 inh-1, GASC-1 inh, NR2E3 ag-2)
O=C(Cn1c(=O)c(=O)n(Cc2ccccc2)c2ccc(Cl)cc21)NCC1CCCO1 (stereo not drawn)	DAX1 inh-1 4.6
CC(C)c1ccc(NC(=O)c2ccc(Br)o2)cc1	DAX1 inh-2 4.2
CN(C)c1nc(-c2ccccc2)ncc1S(=O)(=O)c1ccccc1	DAX1 inh-2 4.0
COC(CNC(=O)C1CC(=O)N(CCc2ccc(C)cc2)C1)OC (stereo not drawn)	none
COc1ccc(C(=O)O/N=C(\C)c2cnccn2)cc1	GASC-1 inh 57
O=C(CCn1c(=S)[nH]c2cc3c(cc2c1=O)OCO3)NCc1cccc(Cl)c1	none
O=C(NCc1ccccc1Cl)C1CCN(S(=O)(=O)N2CCCCCC2)CC1	DAX1 inh-1 4.8
CCOC(=O)/C=C/c1cccc(C)c1O	DAX1 inh-2 4.5 (no result: NR2E3 ag-1, DAX1 inh-1, GASC-1 inh, NR2E3 ag-2)
CN(CC(=O)Nc1ccccc1C(F)(F)F)C(=O)c1ccc(N2C(=O)CCC2=O)cc1	DAX1 inh-1 4.5
COc1ccc([C@H]2CC(=O)C=C(c3ccnc4ccc(Cl)cc34)C2)cc1	NR2E3 ag-2 89
CC[C@@]1(c2ccc(C)cc2)C(=O)N(C(=O)OC)N1C(=O)OC	none (no result: NR2E3 ag-1, DAX1 inh-1, GASC-1 inh, NR2E3 ag-2)
C/C(CCc1ccco1)=N\NC(=O)CNc1c(Br)cc(Br)cc1Br	DAX1 inh-1 6.8
Cc1nn(C)cc1/C=C/C(=O)c1ccccc1	GASC-1 inh inconclusive
COc1ccc(C(CCOC(=O)Oc2ccccc2)c2cc(OC)c(OC)c(OC)c2)cc1 (stereo not drawn)	none (no result: NR2E3 ag-1, DAX1 inh-1, GASC-1 inh, NR2E3 ag-2)
CC(C)Nc1nc(-c2ccccn2)nc(-c2ccccc2)c1C#N	DAX1 inh-1 4.8
COc1ccc(CNC(=O)c2cc3c(C)nc4ccccc4c3o2)c(OC)c1	NR2E3 ag-2 99 (no result: DAX1 inh-1, DAX1 inh-2, SMARCA2 act)
CCn1c(CNC(=O)Cc2ccc(OC)cc2)n[nH]c1=S	DAX1 inh-2 4.1
Cc1nc(N)nc(COc2ccccc2)n1	DAX1 inh-1 8.4
Cn1cccc1/C=N/N1CCN(Cc2ccc(Cl)cc2)CC1	none
CS(=O)(=O)n1nc(-c2ccccc2)nc1N	none
CCN(CC(=O)Nc1ccccc1C(F)(F)F)C(=O)c1ccc(N2C(=O)CCC2=O)cc1	none
O=C(Nc1cccc(Cl)c1)OCCOc1ccccc1	DAX1 inh-1 6.0 (no result: NR2E3 ag-1)
O=[N+]([O-])c1cc([N+](=O)[O-])c2oc(-c3ccccc3)c(Br)c2c1O	NR2E3 ag-2 100.2 (no result: NR2E3 ag-1, DAX1 inh-2, SMARCA2 act)

High-throughput results deposited in PubChem BioAssay by several laboratories.
